ChEMBL document CHEMBL1129328, “Structure-activity studies of 6-(tetrazolylalkyl)-substituted decahydroisoquinoline-3-carboxylic acid AMPA receptor antagonists. 1. Effects of stereochemistry, chain length, and chain substitution” (J Med Chem, 1996)

Tests used:
[1] = biological target: T1, Glutamate receptor ionotropic, AMPA (Rattus norvegicus, UniProt P19490+P19491+P19492+P19493); assay: Binding affinity at Ionotropic glutamate receptor AMPA in rat cortical tissue by [3H]AMPA displacement.
[2] = biological target: Glutamate receptor ionotropic, kainate; assay: Binding affinity at Ionotropic glutamate receptor kainate in rat cortical tissue by [3H]-kainic acid displacement.
Procedure, shortened: (§1)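 Displacement of radioligand from rat cortical tissue membranes: [3H]CGS 19755 for NMDA sites, [3H]kainic acid for kainate sites. Each determination run in triplicate unless otherwise indicated.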

[3] = biological target: Glutamate NMDA receptor; assay: Binding affinity at N-methyl-D-aspartate glutamate receptor in rat cortical tissue by [3H]-CGS- 19755 displacement.; procedure, shortened: as §1
[4] = biological target: Glutamate receptor ionotropic, kainate; assay type: functional
[5] = biological target: Glutamate NMDA receptor; assay: (§2) Compound was tested for NMDA receptor antagonistic activity by measuring its ability to inhibit depolarizations induced by 40 uM NMDA in rat cortical slice preparation.; assay type: functional
[6] = biological target: T1, Glutamate receptor ionotropic, AMPA; assay: AMPA receptor antagonistic activity as inhibition of depolarizations induced by 40 uM AMPA in rat cortical slice preparation; assay type: functional
[7] = biological target: T1, Glutamate receptor ionotropic, AMPA; assay: Compound was tested for AMPA receptor antagonistic activity by measuring its ability to inhibit depolarizations induced by 40 uM quisqualic acid in rat cortical slice preparation.; assay type: functional
Procedure, shortened: (§3)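 Rat cortical slice (cortical wedge) preparation. Antagonism measured as inhibition of depolarizations evoked by 40 uM AMPA (a few cases 40 uM quisqualic acid instead) or 40 uM NMDA. Compounds were also applied alone to check for agonist activity.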

[8] = biological target: T1, Glutamate receptor ionotropic, AMPA; assay: Compound was tested for AMPA receptor antagonistic activity by measuring its ability to inhibit depolarizations induced by 40 uM AMPA in rat cortical slice preparation; assay type: functional; procedure, shortened: as §3
[9] = biological target: Glutamate NMDA receptor (Rattus norvegicus) (UniProt P35439+Q00959+Q00960+Q00961+Q62645+Q8VHN2+Q9R1M7); assay: as §2; assay type: functional; procedure, shortened: as §3

Structure (SMILES) | IC50 [1] [µM] | IC50 [2] [µM] | IC50 [3] [µM] | IC50 [4] [µM] | IC50 [5] [µM] | IC50 [6] [µM] | IC50 [7] [µM] | IC50 [8] [µM] | inhibition [9] [%]
CC(C[C@H]1CC[C@H]2CN[C@H](C(=O)O)C[C@H]2C1)c1nnn[nH]1 (stereo partly drawn) | 4.21 | 27.3 | > 100 |  |  |  |  |  | 
O=C(O)[C@@H]1C[C@H]2C[C@@H](c3nnn[nH]3)CC[C@H]2CN1 | 12.8 | 31.8 |  | > 100 | 7.5 | 40.9 |  |  | 
O=C(O)[C@@H]1C[C@H]2C[C@@H](CCc3nn[nH]n3)CC[C@H]2CN1 [TEZAMPANEL ANHYDROUS] |  | 247 |  | 31.7 | 61.3 | 6 |  |  | 
O=C(O)[C@H]1C[C@H]2CC(CCc3nnn[nH]3)CC[C@H]2CN1 (stereo partly drawn) | > 100 | > 100 | > 10 | > 100 | > 100 | > 100 |  |  | 
O=C(O)[C@@H]1C[C@H]2C[C@H](CCc3nnn[nH]3)CC[C@H]2CN1 | 59.6 | 180 | 60.6 | > 100 |  | > 100 |  |  | 
O=C(O)[C@@H]1C[C@H]2C[C@@H](CCCCc3nnn[nH]3)CC[C@H]2CN1 | 57 | > 100 | > 100 | < 100 | > 100 | 27.6 |  |  | 
O=C(O)[C@@H]1C[C@H]2C[C@@H](NCc3nn[nH]n3)CC[C@H]2CN1 | > 100 | > 100 | 11.5 | > 100 | 33.4 | 69.3 |  |  | 
O=C(O)C1Cc2cc(CCc3nnn[nH]3)ccc2CN1 (stereo not drawn) | > 100 | > 10 | > 10 | > 100 | > 100 | > 100 |  |  | 
O=C(O)[C@@H]1C[C@H]2C[C@@H](CCc3nnn[nH]3)CC[C@@H]2CN1 | > 100 | > 100 | > 100 | > 100 | > 100 | > 100 |  |  | 

Second part, the molecule after the results:

IC50 [1] [µM] | IC50 [2] [µM] | IC50 [3] [µM] | IC50 [4] [µM] | IC50 [5] [µM] | IC50 [6] [µM] | IC50 [7] [µM] | IC50 [8] [µM] | inhibition [9] [%] | Structure (SMILES)
> 100 | > 100 | 5.3 | > 100 | 13.6 | > 100 |  |  |  | O=C(O)[C@@H]1C[C@H]2C[C@H](OCc3nn[nH]n3)CC[C@H]2CN1
23.1 | > 100 | > 100 |  |  |  |  |  |  | O=CN(Cc1nn[nH]n1)[C@H]1CC[C@H]2CN[C@H](C(=O)O)C[C@H]2C1
16.8 | 18.7 | 27 | > 100 | > 100 |  | 22 |  |  | O=C(O)[C@@H]1C[C@H]2C[C@@H](CCCc3nnn[nH]3)CC[C@H]2CN1
9.8 | > 100 | 15.1 | 23.6 | 100 |  |  | 9 |  | O=C(O)[C@@H]1C[C@H]2C[C@@H](C(Cc3nnn[nH]3)c3ccccc3)CC[C@H]2CN1 (stereo partly drawn)
24 | 55 | 5.9 | > 100 | 28.3 | 29.5 |  |  |  | O=C(O)[C@@H]1C[C@H]2C[C@@H](OCc3nn[nH]n3)CC[C@H]2CN1
84.5 | > 100 | 0.94 | > 100 | 1.4 |  | > 100 |  |  | O=C(O)[C@@H]1C[C@H]2C[C@@H](Cc3nnn[nH]3)CC[C@H]2CN1
3 | 35 | 53.2 | 58 | > 100 |  |  | 6 |  | CC(Cc1nnn[nH]1)[C@H]1CC[C@H]2CN[C@H](C(=O)O)C[C@H]2C1 (stereo partly drawn)
> 100 | > 100 | 12.8 | > 100 |  | > 100 |  |  | 50 | O=C(O)[C@@H]1NCC[C@H]2CC(CCc3nnn[nH]3)CC[C@H]21 (stereo partly drawn)
> 100 | > 100 | 65.8 | > 100 | > 100 | > 100 |  |  |  | CN(Cc1nn[nH]n1)[C@H]1CC[C@H]2CN[C@H](C(=O)O)C[C@H]2C1
